Source: ChEMBL document CHEMBL5380855, “Acetyl-Click Screening Platform Identifies Small-Molecule Inhibitors of Histone Acetyltransferase 1 (HAT1)” (J Med Chem, 2023)
The source made the active and inactive calls. No cut-off for these calls is given here.

Assays:
[1] = biological target: T1, HAT1/Rbap46 (Homo sapiens) (UniProt Q16576+O14929); assay: (§1) Inhibition of C-terminal FLAG tagged full length human HAT1/Rbap46 transfected in HEK293F cells using histone H4 peptide as substrate and 4-pentynoyl-CoA as cofactor preincubated for 10 mins followed by 4-pentynoyl-CoA addition and measured after 1 hr by amplex red dye based fluorescence analysis relative to control; type: cell-based; design: concentration or dose not given beside the values; conditions: time 70.0 min
T1 sequence (O14929 2-419 partner limits assumed): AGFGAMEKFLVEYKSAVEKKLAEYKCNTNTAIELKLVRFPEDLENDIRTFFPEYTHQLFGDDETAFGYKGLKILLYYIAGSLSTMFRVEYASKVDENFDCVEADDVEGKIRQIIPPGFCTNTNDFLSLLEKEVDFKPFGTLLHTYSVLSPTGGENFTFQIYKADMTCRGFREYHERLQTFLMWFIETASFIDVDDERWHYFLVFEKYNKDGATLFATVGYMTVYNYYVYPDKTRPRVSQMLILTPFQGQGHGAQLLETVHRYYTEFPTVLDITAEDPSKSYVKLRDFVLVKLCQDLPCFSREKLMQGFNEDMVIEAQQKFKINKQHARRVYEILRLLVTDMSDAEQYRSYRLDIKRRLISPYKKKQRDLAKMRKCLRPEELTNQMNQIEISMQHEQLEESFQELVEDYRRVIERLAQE
T1 sequence (Q16576 2-425 limits assumed): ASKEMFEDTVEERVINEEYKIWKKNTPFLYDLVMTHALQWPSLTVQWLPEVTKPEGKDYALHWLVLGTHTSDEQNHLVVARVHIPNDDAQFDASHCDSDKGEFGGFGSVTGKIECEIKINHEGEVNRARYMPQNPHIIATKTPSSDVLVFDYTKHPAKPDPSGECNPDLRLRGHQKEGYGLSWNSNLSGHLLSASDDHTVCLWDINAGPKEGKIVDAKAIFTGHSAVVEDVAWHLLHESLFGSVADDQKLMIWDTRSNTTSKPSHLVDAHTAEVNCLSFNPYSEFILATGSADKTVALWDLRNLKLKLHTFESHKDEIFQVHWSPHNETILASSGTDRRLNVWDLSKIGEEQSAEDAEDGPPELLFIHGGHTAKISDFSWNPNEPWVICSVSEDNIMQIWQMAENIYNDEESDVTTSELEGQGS

[2] = biological target: T1, HAT1/Rbap46 (Homo sapiens); assay: as §1, with “cofactor at 100 uM” for “cofactor”; type: cell-based; conditions: time 70.0 min
HAT1/Rbap46 = HAT1/Rbap46 (Homo sapiens, UniProt O14929+Q16576); assay: Inhibition of C-terminal FLAG tagged full length human HAT1/Rbap46 transfected in HEK293F cells using histone H4 peptide as substrate and 4-pentynoyl-CoA as cofactor preincubated for 10 mins followed by 4-pentynoyl-CoA addition and measured after 1 hr by amplex red dye based fluorescence analysis; type: cell-based
Sequence of HAT1/Rbap46 (Q16576 whole entry): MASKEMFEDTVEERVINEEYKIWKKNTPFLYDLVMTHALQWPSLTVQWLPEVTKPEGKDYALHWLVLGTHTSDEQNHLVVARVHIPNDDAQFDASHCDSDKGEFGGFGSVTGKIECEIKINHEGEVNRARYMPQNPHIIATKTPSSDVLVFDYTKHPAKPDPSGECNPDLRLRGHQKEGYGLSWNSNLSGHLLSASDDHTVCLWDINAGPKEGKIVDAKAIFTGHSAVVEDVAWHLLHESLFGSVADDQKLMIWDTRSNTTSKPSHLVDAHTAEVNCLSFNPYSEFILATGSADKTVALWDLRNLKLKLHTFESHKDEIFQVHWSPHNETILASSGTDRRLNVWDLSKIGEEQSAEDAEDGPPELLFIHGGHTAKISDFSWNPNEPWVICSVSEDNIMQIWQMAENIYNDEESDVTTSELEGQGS
Sequence of HAT1/Rbap46 (O14929 whole entry): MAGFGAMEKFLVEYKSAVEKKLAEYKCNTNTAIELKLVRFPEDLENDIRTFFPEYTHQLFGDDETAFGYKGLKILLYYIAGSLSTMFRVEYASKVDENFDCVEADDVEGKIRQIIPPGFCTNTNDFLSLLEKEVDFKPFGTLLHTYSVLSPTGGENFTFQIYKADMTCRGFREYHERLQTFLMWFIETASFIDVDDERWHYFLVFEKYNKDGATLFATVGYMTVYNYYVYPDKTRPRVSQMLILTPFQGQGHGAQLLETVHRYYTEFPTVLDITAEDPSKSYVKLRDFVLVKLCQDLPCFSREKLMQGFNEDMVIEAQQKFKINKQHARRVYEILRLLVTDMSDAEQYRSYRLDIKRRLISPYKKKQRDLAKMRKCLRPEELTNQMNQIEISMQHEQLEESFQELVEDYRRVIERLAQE

[3] = biological target: T1, HAT1/Rbap46 (Homo sapiens); assay: as §1, with “cofactor at 1 to 100 uM” for “cofactor”; type: cell-based; conditions: dose 1-100 µM, time 70.0 min
[4] = Terminal elimination half life in CD1 mouse at 100 mg/kg, ip measured after 15 to 4320 mins by LC-MS/MS analysis; type: ADME, organism-based; conditions: in vivo, time 15-4320 min, read-out: LambdaZ
In short: (§2)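 Mice received one intraperitoneal injection at 100 mg/kg. Plasma concentrations of the drug were followed over time, out to 72 h, and PK parameters were derived from the plasma concentration–time profile.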

[5] = AUClast in CD1 mouse at 100 mg/kg, ip measured after 15 to 4320 mins by LC-MS/MS analysis; type: ADME, organism-based; design: time lower 15 min, dose 100 mg/kg, time upper 4320 min, route ip; conditions: in vivo; in short: as §2
[6] = Observed clearance in CD1 mouse at 100 mg/kg, ip measured after 15 to 4320 mins by LC-MS/MS analysis; type: ADME, organism-based; conditions: in vivo, time 15-4320 min; in short: as §2
[7] = Observed apparent volume of distribution during terminal phase in CD1 mouse at 100 mg/kg, ip measured after 15 to 4320 mins by LC-MS/MS analysis; type: ADME, organism-based; conditions: in vivo, time 15-4320 min, read-out: Vz/F; in short: as §2
A549 = assay: Antitumor activity against human A549 cells xenografted in NSG mouse assessed as reduction in tumor growth at 50 to 100 mg/kg, ip administered once for every 3 days starting from day 13 post tumor implantation by digital caliper method; type: functional, organism-based; conditions: dose 50-100 mg/kg
In short: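 A549 cells were implanted in both flanks of NSG mice and tumours were allowed to establish for 13 days. Vehicle or drug (50 or 100 mg/kg) was then injected i.p. once every third day.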

[8] = biological target: Histone acetyltransferase KAT6B (Homo sapiens, UniProt Q8WYB5); assay: Inhibition of human MYST4 incubated for 20 mins followed by 3H-Acetyl CoA addition and measured after 30 mins
Sequence of Histone acetyltransferase KAT6B (Q8WYB5 whole entry): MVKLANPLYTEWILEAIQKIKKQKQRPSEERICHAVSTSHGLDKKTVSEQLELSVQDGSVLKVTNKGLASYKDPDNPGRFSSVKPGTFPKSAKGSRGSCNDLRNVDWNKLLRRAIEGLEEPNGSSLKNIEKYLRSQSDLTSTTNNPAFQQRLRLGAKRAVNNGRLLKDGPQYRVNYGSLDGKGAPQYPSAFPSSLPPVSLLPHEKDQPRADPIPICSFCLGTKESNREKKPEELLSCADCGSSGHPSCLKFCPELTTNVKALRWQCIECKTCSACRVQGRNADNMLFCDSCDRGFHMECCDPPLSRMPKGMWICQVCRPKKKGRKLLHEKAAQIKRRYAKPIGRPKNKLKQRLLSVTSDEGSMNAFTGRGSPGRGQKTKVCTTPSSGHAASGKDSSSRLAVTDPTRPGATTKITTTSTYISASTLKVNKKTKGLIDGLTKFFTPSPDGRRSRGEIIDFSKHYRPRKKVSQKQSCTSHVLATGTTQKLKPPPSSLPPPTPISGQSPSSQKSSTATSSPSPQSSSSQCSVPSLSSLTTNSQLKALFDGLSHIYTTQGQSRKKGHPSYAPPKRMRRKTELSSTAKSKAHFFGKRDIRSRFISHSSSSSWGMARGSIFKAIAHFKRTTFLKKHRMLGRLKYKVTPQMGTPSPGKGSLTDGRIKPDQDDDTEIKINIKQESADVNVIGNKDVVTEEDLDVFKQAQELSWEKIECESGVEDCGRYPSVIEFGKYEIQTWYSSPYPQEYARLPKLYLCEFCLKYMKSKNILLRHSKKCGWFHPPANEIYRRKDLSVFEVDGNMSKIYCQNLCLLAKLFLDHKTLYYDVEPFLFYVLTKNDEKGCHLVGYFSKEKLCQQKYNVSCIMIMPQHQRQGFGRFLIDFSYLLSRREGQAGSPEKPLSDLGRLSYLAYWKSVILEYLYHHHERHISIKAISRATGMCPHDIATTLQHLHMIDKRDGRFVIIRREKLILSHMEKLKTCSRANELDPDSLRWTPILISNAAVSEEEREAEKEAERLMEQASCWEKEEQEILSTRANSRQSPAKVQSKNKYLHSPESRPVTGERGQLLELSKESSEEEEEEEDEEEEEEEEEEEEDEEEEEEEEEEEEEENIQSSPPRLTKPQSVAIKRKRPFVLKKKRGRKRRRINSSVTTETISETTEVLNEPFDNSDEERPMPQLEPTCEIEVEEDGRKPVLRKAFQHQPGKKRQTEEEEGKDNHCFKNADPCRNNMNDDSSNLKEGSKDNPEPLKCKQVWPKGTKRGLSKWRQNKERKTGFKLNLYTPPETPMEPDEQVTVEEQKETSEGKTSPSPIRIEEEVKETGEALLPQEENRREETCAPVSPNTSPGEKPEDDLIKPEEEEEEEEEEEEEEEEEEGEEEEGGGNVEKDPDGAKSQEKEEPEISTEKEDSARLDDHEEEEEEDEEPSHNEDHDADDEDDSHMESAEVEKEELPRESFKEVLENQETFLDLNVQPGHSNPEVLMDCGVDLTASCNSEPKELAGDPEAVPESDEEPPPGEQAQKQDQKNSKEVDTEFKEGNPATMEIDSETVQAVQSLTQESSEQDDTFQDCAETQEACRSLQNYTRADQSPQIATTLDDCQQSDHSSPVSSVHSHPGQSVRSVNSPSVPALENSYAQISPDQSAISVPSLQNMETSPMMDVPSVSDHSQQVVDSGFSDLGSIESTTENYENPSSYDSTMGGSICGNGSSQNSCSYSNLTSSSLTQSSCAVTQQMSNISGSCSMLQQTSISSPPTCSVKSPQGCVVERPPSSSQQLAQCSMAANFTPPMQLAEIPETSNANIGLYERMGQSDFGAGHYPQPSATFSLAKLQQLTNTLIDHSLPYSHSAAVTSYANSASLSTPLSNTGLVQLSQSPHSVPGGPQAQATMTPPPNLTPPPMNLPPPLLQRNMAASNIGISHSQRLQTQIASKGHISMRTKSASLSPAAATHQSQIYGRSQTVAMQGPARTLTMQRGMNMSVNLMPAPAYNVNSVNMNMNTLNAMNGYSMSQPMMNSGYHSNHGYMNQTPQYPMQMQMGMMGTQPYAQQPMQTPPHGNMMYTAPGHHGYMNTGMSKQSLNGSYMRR

Mus musculus = assay: In vivo inhibition of HAT-1 in NSG mouse xenografted with human A549 cells assessed as reduction in Histone H4 lysine 12 acetylation in tumor administered as single ip injection and measured after 24 hrs by immunofluorescence analysis; type: functional, organism-based; conditions: dose 25-100 mg/kg
In short: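 A549 tumours were established in NSG mice and given one i.p. dose of vehicle or drug. Tumours were harvested 24 h later and sections immunostained for H4K12Ac. Median nuclear fluorescence was taken from all nuclei in 2 images per group; one-way ANOVA.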

[9] = biological target: Histone acetyltransferase KAT5 (Homo sapiens, UniProt Q92993); assay: Inhibition of human KAT5 incubated for 20 mins followed by 3H-Acetyl CoA addition and measured after 30 mins
Homo sapiens = species on record: Homo sapiens; assay: Inhibition of FAD-dependent oxidase (unknown origin)
[10] = Tmax in CD1 mouse at 100 mg/kg, ip measured after 15 to 4320 mins by LC-MS/MS analysis; type: ADME, organism-based; conditions: in vivo, time 15-4320 min; in short: as §2
[11] = biological target: Histone acetyltransferase KAT2B (Homo sapiens) (UniProt Q92831); assay: Inhibition of human pCAF at 100 uM incubated for 20 mins followed by 3H-Acetyl CoA addition and measured after 30 mins; conditions: time 50.0 min
[12] = biological target: Histone acetyltransferase KAT2A (Homo sapiens) (UniProt Q92830); assay: Inhibition of human GCN5 at 100 uM incubated for 20 mins followed by 3H-Acetyl CoA addition and measured after 30 mins; conditions: time 50.0 min
Sequence of Histone acetyltransferase KAT2A (Homo sapiens) (Q92830 2-837 limits assumed): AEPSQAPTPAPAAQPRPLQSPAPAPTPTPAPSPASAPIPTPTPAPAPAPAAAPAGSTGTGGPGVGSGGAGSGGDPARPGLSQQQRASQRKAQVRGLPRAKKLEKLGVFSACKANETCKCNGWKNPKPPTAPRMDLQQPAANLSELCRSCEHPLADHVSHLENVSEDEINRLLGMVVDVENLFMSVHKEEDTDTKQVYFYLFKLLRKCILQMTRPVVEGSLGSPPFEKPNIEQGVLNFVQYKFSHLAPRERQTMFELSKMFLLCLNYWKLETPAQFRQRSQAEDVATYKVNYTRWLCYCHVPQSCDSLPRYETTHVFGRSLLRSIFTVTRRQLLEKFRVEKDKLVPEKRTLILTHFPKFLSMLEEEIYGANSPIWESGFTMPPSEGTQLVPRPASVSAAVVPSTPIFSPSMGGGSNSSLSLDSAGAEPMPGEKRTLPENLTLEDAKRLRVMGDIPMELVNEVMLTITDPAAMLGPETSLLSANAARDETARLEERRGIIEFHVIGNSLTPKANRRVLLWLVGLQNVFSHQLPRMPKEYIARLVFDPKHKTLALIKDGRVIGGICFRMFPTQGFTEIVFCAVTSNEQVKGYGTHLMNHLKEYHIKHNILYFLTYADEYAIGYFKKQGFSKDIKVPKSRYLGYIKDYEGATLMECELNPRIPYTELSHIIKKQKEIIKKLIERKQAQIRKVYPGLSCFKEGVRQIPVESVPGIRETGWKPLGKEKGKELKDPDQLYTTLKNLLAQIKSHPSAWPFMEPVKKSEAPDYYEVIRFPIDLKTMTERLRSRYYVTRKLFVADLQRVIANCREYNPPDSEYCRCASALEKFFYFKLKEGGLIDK

HCC1806 = assay: Cytotoxicity against human HCC1806 cells assessed as inhibition of cell growth by resazurin dye based fluorescence analysis; type: functional
In short: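 HCC1806 cells were treated across a range of doses. Growth was read by resazurin reduction to resorufin, with fluorescence at 590 nm.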

[13] = Cmax in CD1 mouse at 100 mg/kg, ip measured after 72 hrs by LC-MS/MS analysis; type: ADME, organism-based; design: time 72 hrs, dose 100 mg/kg, route ip; conditions: in vivo; in short: as §2
[14] = Toxicity in mouse assessed as drug tolerance up to 250 mg/kg, ip administered as single dose; type: organism-based; conditions: in vivo
[15] = Toxicity in mouse assessed as signs of distress at 500 mg/kg, ip administered as single dose; type: organism-based; conditions: in vivo
[16] = Cmax in CD1 mouse at 100 mg/kg, ip measured after 1 hr by LC-MS/MS analysis; type: ADME, organism-based; design: dose 100 mg/kg, time 1 hrs, route ip; conditions: in vivo; in short: as §2

SMILES: O=c1nc2n(CC(O)C(O)C(O)C(O)CO)c3cc(Cl)c(Cl)cc3nc-2c(=O)[nH]1 (stereo not drawn)
- inhibition [1]: 46%
- inhibition [2]: 31%
- IC50 (HAT1/Rbap46): 62.6 µM

SMILES: CCc1cc2c(cc1Cl)nc1c(=O)[nH]c(=O)nc-1n2CCCOc1ccc(C#N)cc1
- inhibition [2]: 25%

SMILES: CC(=O)Nc1cc2[nH]c3nc(=O)n(Cc4ccccc4)c(=O)c-3nc2cc1C
- inhibition [1]: 32%

SMILES: CCCC(=O)OC[C@@H](OC(=O)CCC)[C@@H](OC(=O)CCC)[C@H](Cn1c2nc(=O)[nH]c(=O)c-2nc2cc(C)c(C)cc21)OC(=O)CCC
- IC50 (HAT1/Rbap46): 17 µM

SMILES: CCc1cc2c(cc1Cl)nc1c(=O)[nH]c(=O)nc-1n2CCOc1ccc(-c2ccccc2)cc1
- inhibition [2]: 13%

SMILES: CCc1cc2c(cc1Cl)nc1c(=O)[nH]c(=O)nc-1n2CCOCC1CCN(C(=O)OC(C)(C)C)CC1
- inhibition [2]: 50%

SMILES: NC(=S)c1cn([C@@H]2O[C@H](CO)[C@@H](O)[C@H]2O)c2ncnc(N)c12
- inhibition [1]: 72.2%

SMILES: CCc1cc2c(cc1Cl)nc1c(=O)[nH]c(=O)nc-1n2C[C@H](O)[C@H](O)[C@H](O)CO
- inhibition [1]: 59%
- inhibition [2]: 40%

SMILES: CCc1cc2c(cc1Cl)nc1c(=O)[nH]c(=O)nc-1n2CCCc1cc(F)cc(F)c1
- inhibition [2]: 15%

SMILES: CCc1cc2c(cc1Cl)nc1c(=O)[nH]c(=O)nc-1n2CCOCc1cccc(F)c1
- inhibition [2]: 24%

SMILES: CCc1cc2c(cc1Cl)nc1c(=O)[nH]c(=O)nc-1n2CCOc1ccccn1
- inhibition [2]: 55%

SMILES: CCc1cc2c(cc1Cl)nc1c(=O)[nH]c(=O)nc-1n2CCOCc1ccccc1
- inhibition [2]: 49%

SMILES: Cc1cc2nc3[nH]c(=O)[nH]c(=O)c3nc2cc1C
- inhibition [3]: inactive
- inhibition [2]: 7%

SMILES: COC1=C(N)C(=O)c2nc(-c3nc(C(=O)O)c(C)c(-c4ccc(OC)c(OC)c4O)c3N)ccc2C1=O
- inhibition [1]: 66.3%

SMILES: CCc1cc2c(cc1Cl)nc1c(=O)[nH]c(=O)nc-1n2CCOCC(C)(C)C
- inhibition [2]: 40%

SMILES: O=C1CN2Cc3c(ccc(Cl)c3Cl)N=C2N1
- inhibition [2]: -5%

SMILES: CCc1cc2c(cc1Cl)nc1c(=O)[nH]c(=O)nc-1n2CCOCc1cccc(Br)c1
- inhibition [2]: 17%

SMILES: CCc1cc2c(cc1Cl)nc1c(=O)[nH]c(=O)nc-1n2CCOC(C)=O
- inhibition [2]: 49%

SMILES: CCc1cc2c(cc1Cl)nc1c(=O)[nH]c(=O)nc-1n2CCO
- inhibition [2]: 54%

SMILES: CCc1cc2c(cc1Cl)nc1c(=O)[nH]c(=O)nc-1n2CCOc1cc(F)cc(F)c1
- inhibition [2]: -1%

SMILES: CCc1cc2c(cc1Cl)nc1c(=O)[nH]c(=O)nc-1n2CCCOc1ccc(-c2ccccc2)cc1
- inhibition [2]: 8%

SMILES: CCc1cc2c(cc1Cl)nc1c(=O)[nH]c(=O)nc-1n2CCOCC(C)C
- half-life [4]: 25.4 h
- AUC(0-t) [5]: 641 µM·h
- CL/F [6]: 6.2 mL/min/kg
- Vd/F [7]: 13.6 L/kg
- Activity (A549): Active
- IC50 [8]: > 100 µM
- inhibition (Mus musculus): Dose-Dependent Effect
- IC50 [9]: > 100 µM
- inhibition (Homo sapiens): inactive
- Tmax [10]: 1 h
- inhibition [11]: inactive
- inhibition [12]: inactive
- EC50 (HCC1806): 10.4 µM
- Cmax [13]: 2.05 µM
- Activity [14]: Non-Toxic
- Activity [15]: Toxic
- Cmax [16]: 70.1 µM

SMILES: CCc1cc2c(cc1Cl)nc1c(=O)[nH]c(=O)nc-1n2CCOCC1CCCC1
- inhibition [2]: 47%
